Laboratory results published in ChEMBL document CHEMBL4177756, “Small Molecule Neuropilin-1 Antagonists Combine Antiangiogenic and Antitumor Activity with Immune Modulation through Reduction of Transforming Growth Factor Beta (TGFβ) Production in Regulatory T-Cells” (J Med Chem, 2018).
The source made the active and inactive calls. The calls are words filed in the database; no cut-off is given here.

Assays:
Neuropilin-1 [1] = target: T1, Neuropilin-1 (Homo sapiens, UniProt O14786); experiment: Binding affinity to N-terminal His6-tagged recombinant human NRP1-b1 domain expressed in Escherichia coli Rosetta Gami 2 (DE3) pLysS cells by SPR method
Method in brief: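 Human NRP1-b1 (residues 273–427, His6-tagged) was amine-coupled to a CM5 chip at high and low density; an unmodified spot served as reference. Runs were at 25 °C in PBS with 0.05% P20 and 3% DMSO. Compound was tested as 2-fold dilutions from 16 µM to 31 nM with 60 s injections. KD was taken from steady-state responses, DMSO-corrected; mean ± SD of the two surfaces.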

Neuropilin-1 [2] = target: T1, Neuropilin-1; experiment: Inhibition of biotinylated VEGF-A binding to N-terminal His6-tagged recombinant human NRP1-b1 domain expressed in Escherichia coli Rosetta Gami 2 (DE3) pLysS cells after 2 hrs
Aorta = experiment: Antiangiogenic activity in wild type C57Bl/6 mouse aortic ring assessed as inhibition of VEGFA-induced vessel sprouting at 30 uM after 7 days relative to control; format: functional
Method in brief: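 Thoracic aortas from female wild-type C57Bl/6 mice were cut into 0.5 mm rings, serum-starved overnight, and embedded in rat-tail type 1 collagen. Rings were cultured in OptiMEM with 2.5% FBS containing 0.1% DMSO, 25 ng/mL VEGF-A and/or 30 μM compound at 37 °C for 7 days, with medium changed on days 3 and 5. They were then fixed and stained with isolectin B4 and SMA, and sprout area was quantified by image analysis.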

Homo sapiens [3] = species on record: Homo sapiens; experiment: Antiinvasive activity in VEGFA-induced NRP1 expressing human A375P spheroids at 30 uM after 7 days; format: functional
HUVEC [4] = experiment: Antiangiogenic activity in HUVEC co-cultured with HDF assessed as inhibition of number of VEGFA-induced branch points in tubular networks at 30 uM after 4 days by immunofluorescence method relative to control; format: functional; details: Homo sapiens, 96 h
Method in brief: (§1)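 HDF were grown to confluence in 24-well plates and 10000 HUVECs were seeded on top in endothelial growth medium with 1% FBS. Cocultures received 0.1% DMSO, VEGF 25 ng/mL, 30 μM compound, or compound plus VEGF, for 4 days at 37 °C. They were ethanol-fixed and stained for von Willebrand factor. Branch points, network area and length were scored in four fields per well; three independent experiments.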

Mus musculus [5] = experiment: Half life in BALB/c mouse at 2 mg/kg, iv administered as bolus dose by LC-MS method; format: ADME, organism-based; details: in vivo
Method in brief: (§2)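 Female BALB/c mice, 6–8 weeks old, received 2 mg/kg as a tail-vein bolus formulated in 7.5% DMSO. Blood was taken by cardiac puncture at 5, 15, 30, 60, 180 and 240 min. Plasma was separated by centrifugation, snap-frozen and assayed by LC-MS/MS with electrospray ionization.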

Mus musculus [6] = species on record: Mus musculus; experiment: Immunomodulating activity in C57/Bl6 mouse Nrp1-positive Treg cells assessed as inhibition of glioma conditioned media-induced TGFbeta production at 500 nM preincubated for 2 hrs followed by glioma conditioned media challenge measured after 12 hrs by ELISA; format: functional
Method in brief: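 CD4+ Nrp1+ splenic T cells from 6-week-old C57/Bl6 mice were plated at 200000 per well on anti-CD3ε with anti-CD28 and expanded 72 h. Cells were pretreated 2 h with DMSO or 500 nM compound. They were then given 50% conditioned medium from serum-starved GL261 cells, and TGFβ was measured by ELISA after 12 h.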

Neuropilin-1 [7] = target: T1, Neuropilin-1; experiment: Inhibition of biotinylated VEGF-A binding to human NRP1 expressed in human DU145 cells after 2 hrs; format: cell-based
HUVEC [8] = experiment: Antimigratory activity in VEGFA-induced HUVEC at 30 uM after 4 hrs by transwell assay relative to control; format: functional, Homo sapiens
Method in brief: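 Transwell chemotaxis used 8 µm pore PET inserts. The bottom chamber held serum-free medium with or without 25 ng/mL VEGF-A, 0.1% DMSO, or 30 µM compound. HUVECs in serum-free EBM were added to the top chamber and incubated at 37 °C for 4 h. Non-migrated cells were removed, and membranes were fixed and stained. Migrated cells were counted in three random fields per well across five independent experiments, reported as mean ± SEM.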

Neuropilin-1 [9] = target: T1, Neuropilin-1; experiment: Inhibition of VEGF-A-stimulated NRP1-mediated VEGFR2 phosphorylation at Tyr1175 in HUVEC at 30 uM preincubated for 30 mins followed by VEGFA stimulation measured after 10 mins by immunoblot method relative to control; format: cell-based
Method in brief: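 Confluent HUVECs serum-starved 16 h in 0.5% serum, preincubated 30 min with 3, 10 or 30 µM compound, 0.1% DMSO or medium, then 1 ng/mL VEGF-A for 10 min. RIPA lysates were immunoblotted. Densitometry of pVEGF-R2/KDR was normalised to total VEGF-R2/KDR, from three independent experiments, means ± SEM.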

[10] = target: T2, Neuropilin-2 (Homo sapiens) (UniProt O60462); experiment: Binding affinity to His6-tagged recombinant human NRP2 at 62.5 to 1000 nM treated for 60 secs by SPR method
T2 sequence (whole entry): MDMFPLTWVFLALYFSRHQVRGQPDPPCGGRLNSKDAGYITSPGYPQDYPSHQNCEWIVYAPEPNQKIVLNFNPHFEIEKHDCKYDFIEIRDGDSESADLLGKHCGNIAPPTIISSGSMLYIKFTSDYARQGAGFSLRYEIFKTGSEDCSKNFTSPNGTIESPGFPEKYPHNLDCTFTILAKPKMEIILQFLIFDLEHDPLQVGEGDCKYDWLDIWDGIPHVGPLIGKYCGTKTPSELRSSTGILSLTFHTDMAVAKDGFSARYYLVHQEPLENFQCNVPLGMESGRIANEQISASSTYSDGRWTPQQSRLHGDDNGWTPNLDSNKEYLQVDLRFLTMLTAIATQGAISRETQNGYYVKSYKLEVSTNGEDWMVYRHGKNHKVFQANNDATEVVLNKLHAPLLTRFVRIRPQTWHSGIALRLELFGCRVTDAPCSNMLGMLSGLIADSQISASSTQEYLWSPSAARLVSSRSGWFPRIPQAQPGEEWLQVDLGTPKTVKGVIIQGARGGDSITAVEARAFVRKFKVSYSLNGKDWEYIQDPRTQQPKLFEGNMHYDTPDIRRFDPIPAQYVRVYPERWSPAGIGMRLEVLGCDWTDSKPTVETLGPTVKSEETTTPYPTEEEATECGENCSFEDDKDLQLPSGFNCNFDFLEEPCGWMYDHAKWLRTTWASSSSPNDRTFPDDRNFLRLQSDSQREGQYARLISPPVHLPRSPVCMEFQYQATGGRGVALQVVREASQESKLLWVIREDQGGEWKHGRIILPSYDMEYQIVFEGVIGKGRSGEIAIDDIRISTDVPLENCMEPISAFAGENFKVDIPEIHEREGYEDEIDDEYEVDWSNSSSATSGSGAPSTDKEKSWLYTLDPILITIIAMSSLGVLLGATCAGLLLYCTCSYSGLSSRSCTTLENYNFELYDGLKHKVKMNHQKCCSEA

HUVEC [11] = experiment: Antimigratory activity in HUVEC assessed as delay in VEGFA-induced wound closure at 30 uM after 5 days; format: functional, cell-based; details: Homo sapiens
Method in brief: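 HUVECs were starved overnight in 1% EBM, then wounded at 95% confluence. Wells received 1% EGM with 0.1% DMSO, 25 ng/mL VEGF-A and/or 30 μM compound. Migration into the wound was imaged every 2 h by live-cell imaging. Three independent experiments, 12 replicates per treatment.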

Homo sapiens [12] = species on record: Homo sapiens; experiment: Antiinvasive activity in NRP1 expressing human A375P spheroids at 30 uM after 7 days; format: functional
HUVEC [13] = experiment: Antimigratory activity in HUVEC at 30 uM after 4 hrs by transwell assay; format: functional, cell-based; details: Homo sapiens
Method in brief: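 HUVECs (1.5×10^5 per well, serum-free EBM) were placed in upper inserts with 8 µm pores. The bottom chamber held serum-free medium with 25 ng/mL VEGF-A, 0.1% DMSO, 30 μM compound, or VEGF-A plus compound. After 4 h at 37 °C, cells that migrated were stained and counted in three random fields; five independent experiments.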

Mus musculus [14] = experiment: AUC (infinity) in BALB/c mouse at 2 mg/kg, iv administered as bolus dose by LC-MS method; format: ADME, organism-based; design: dose 2 mg/kg, route intravenous, time infinity; details: in vivo; method in brief: as §2
HUVEC [15] = experiment: Antiangiogenic activity in HUVEC co-cultured with HDF assessed as inhibition of VEGFA-induced tubular network length at 30 uM after 4 days by immunofluorescence method relative to control; format: functional; details: Homo sapiens, 96 h; method in brief: as §1
Neuropilin-1 [16] = target: T1, Neuropilin-1; experiment: Binding affinity to N-terminal His6-tagged recombinant human NRP1-b1 domain expressed in Escherichia coli Rosetta Gami 2 (DE3) pLysS cells at 200 uM treated every 2 mins by ITC method
Mus musculus [17] = experiment: Tmax in BALB/c mouse at 2 mg/kg, iv administered as bolus dose by LC-MS method; format: ADME, organism-based; details: in vivo; method in brief: as §2
Mus musculus [18] = experiment: Volume of distribution in BALB/c mouse at 2 mg/kg, iv administered as bolus dose by LC-MS method; format: ADME, organism-based; details: in vivo; method in brief: as §2
Mus musculus [19] = experiment: Cmax in BALB/c mouse at 2 mg/kg, iv administered as bolus dose by LC-MS method; format: ADME, organism-based; design: dose 2 mg/kg, route intravenous; details: in vivo; method in brief: as §2

T1 sequence (O14786 whole entry, the tested form may be a part): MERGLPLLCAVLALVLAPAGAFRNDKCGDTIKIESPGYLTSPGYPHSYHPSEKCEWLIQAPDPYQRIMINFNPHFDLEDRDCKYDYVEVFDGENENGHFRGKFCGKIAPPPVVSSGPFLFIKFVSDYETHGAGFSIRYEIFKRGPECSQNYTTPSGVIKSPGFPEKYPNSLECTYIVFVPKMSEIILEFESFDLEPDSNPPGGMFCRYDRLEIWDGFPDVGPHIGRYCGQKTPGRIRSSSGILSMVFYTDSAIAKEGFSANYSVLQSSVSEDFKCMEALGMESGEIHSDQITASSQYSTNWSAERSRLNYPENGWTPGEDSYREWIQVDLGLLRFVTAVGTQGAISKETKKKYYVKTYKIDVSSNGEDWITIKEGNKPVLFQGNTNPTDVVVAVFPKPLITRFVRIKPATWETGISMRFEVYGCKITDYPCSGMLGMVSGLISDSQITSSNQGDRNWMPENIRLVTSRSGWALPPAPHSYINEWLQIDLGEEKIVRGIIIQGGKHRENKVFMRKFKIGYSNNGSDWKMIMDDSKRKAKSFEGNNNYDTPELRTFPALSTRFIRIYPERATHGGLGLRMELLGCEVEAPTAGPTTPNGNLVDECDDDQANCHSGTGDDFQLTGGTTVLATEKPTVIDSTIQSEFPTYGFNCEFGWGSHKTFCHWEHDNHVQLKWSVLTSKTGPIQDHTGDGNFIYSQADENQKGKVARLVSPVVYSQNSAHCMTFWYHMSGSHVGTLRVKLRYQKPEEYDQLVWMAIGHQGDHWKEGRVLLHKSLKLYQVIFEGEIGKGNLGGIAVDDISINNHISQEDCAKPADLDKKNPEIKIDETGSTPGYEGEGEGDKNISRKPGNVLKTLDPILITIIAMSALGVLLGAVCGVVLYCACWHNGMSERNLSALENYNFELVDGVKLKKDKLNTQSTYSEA

N=C(N)NCCC[C@H](NC(=O)c1sccc1NS(=O)(=O)c1cc(-c2cccc(CN3CCC(C(N)=O)CC3)c2)cc2c1OCC2)C(=O)O
Kd (Neuropilin-1 [1]): 1560 nM

N=C(N)NCCC[C@H](NC(=O)c1sccc1NS(=O)(=O)c1cc(-c2cccc(CN3CCC(N4CCOCC4)CC3)c2)cc2c1OCC2)C(=O)O
Kd (Neuropilin-1 [1]): 1380 nM

N=C(N)NCCC[C@H](NC(=O)c1sccc1NS(=O)(=O)c1cc(-c2ccccc2CN2CCC(C(N)=O)CC2)cc2c1OCC2)C(=O)O
Kd (Neuropilin-1 [1]): 2050 nM

N#CCC1CCN(Cc2ccccc2-c2cc3c(c(S(=O)(=O)Nc4ccsc4C(=O)N[C@@H](CCCNC(=N)N)C(=O)O)c2)OCC3)CC1
Kd (Neuropilin-1 [1]): 1860 nM

N#CCC1CCN(Cc2cccc(-c3cc4c(c(S(=O)(=O)Nc5ccsc5C(=O)N[C@@H](CCCNC(=N)N)C(=O)O)c3)OCC4)c2)CC1
Kd (Neuropilin-1 [1]): 1410 nM

N=C(N)NCCC[C@H](NC(=O)c1sccc1NS(=O)(=O)c1cc(-c2ccccc2CN)cc2c1OCC2)C(=O)O
Kd (Neuropilin-1 [1]): 1870 nM

CNC(=O)C1CCN(Cc2cccc(-c3cc4c(c(S(=O)(=O)Nc5ccsc5C(=O)N[C@@H](CCCNC(=N)N)C(=O)O)c3)OCC4)c2)CC1
Kd (Neuropilin-1 [1]): 1330 nM

N=C(N)NCCC[C@H](NC(=O)c1sccc1NS(=O)(=O)c1cc(-c2ccccc2)cc2c1OCC2)C(=O)O
Kd (Neuropilin-1 [1]): 14400 nM

N=C(N)NCCC[C@H](NC(=O)c1sccc1NS(=O)(=O)c1cc(-c2ccc(CN)cc2)cc2c1OCC2)C(=O)O
IC50 (Neuropilin-1 [2]): 609 nM | fold change (FC) (Aorta): 7 | Activity (Homo sapiens [3]): Active | inhibition at 30 µM (HUVEC [4]): 41% | t1/2 (Mus musculus [5]): 257 min | inhibition (Mus musculus [6]): Active | IC50 (Neuropilin-1 [7]): 1600 nM | Activity (HUVEC [8]): >60% | inhibition (Neuropilin-1 [9]): 50% | Activity [10]: inactive | Activity (HUVEC [11]): Active | Activity (Homo sapiens [12]): inactive | Activity (HUVEC [13]): inactive | AUC (Mus musculus [14]): 2379 ng·h/mL | inhibition at 30 µM (HUVEC [15]): 40% | Ka (Neuropilin-1 [16]): 4.14 ×10⁶ /M | Tmax (Mus musculus [17]): 4.8 min | Kd (Neuropilin-1 [1]): 1320 nM | Vd (Mus musculus [18]): 4.39682 L/kg | Cmax (Mus musculus [19]): 1678 ng/mL

CN(C)Cc1cccc(-c2cc3c(c(S(=O)(=O)Nc4ccsc4C(=O)N[C@@H](CCCNC(=N)N)C(=O)O)c2)OCC3)c1
t1/2 (Mus musculus [5]): 40.8 min | AUC (Mus musculus [14]): 564.44 ng·h/mL | Tmax (Mus musculus [17]): 4.8 min | Kd (Neuropilin-1 [1]): 4520 nM | Vd (Mus musculus [18]): 1.05261 L/kg | Cmax (Mus musculus [19]): 1959.8 ng/mL
